CXCR6 inh: blocks human CXCR6 beta-arrestin recruitment; 360,000 tested, 0.36% active; O00574; inhibition, % at 20 µM; CHO-K1 PathHunter CXCR6 beta-arrestin, luminescence; in the data active = inhibition above about 34%, passing the limit was not always enough;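 also: antagonist mode with CXCL16 agonist at 10 nM final; 0% = 10 nM CXCL16 with DMSO and 100% = unstimulated wells without agonist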
APJ antagonist: blocks the human apelin receptor APJ | CHO-K1 APJ beta-arrestin complementation, luminescence | 330,000 tested, 0.32% active | P35414 | inhibition, % at 20 µM;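 active = inhibition above about 40% at 20 µM, limit read from the data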;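 also: cells challenged with 10 nM apelin-13 agonist together with compound; plate controls were apelin-13 plus DMSO wells for no effect and DMSO wells lacking apelin-13 for full effect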
Target sequence (P35414 whole entry, looked up): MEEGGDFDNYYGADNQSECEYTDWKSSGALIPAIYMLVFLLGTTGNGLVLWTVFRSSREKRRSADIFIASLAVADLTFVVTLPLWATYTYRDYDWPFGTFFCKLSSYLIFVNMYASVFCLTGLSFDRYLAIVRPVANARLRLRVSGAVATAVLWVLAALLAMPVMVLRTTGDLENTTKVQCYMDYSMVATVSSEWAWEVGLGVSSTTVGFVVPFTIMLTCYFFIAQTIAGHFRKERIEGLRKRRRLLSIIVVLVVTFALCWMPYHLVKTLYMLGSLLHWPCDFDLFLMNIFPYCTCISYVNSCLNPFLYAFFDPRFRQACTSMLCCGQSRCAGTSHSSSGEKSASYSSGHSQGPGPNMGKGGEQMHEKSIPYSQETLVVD
APJ agonist: activates the human apelin receptor APJ. P35414. CHO-K1 APJ PathHunter beta-arrestin, luminescence; 0% DMSO wells, 100% apelin. activation, % at 20 µM. 330,000 tested, 0.11% active;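 active = activation more than six SD over the plate average, tested at 20 µM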;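 also: 0% = DMSO alone and 100% = apelin-13 at 10 nM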
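Assay system: CHO-K1 cells stably expressing ProLink-tagged human APJ and arrestin–beta-gal acceptor. Compound dosing: 20 µM single point, 1% DMSO. Times: 16-18 h seeding, 90 min dark compound exposure, 60 min detection. Detection: beta-gal luminescence. Evaluation: APJ–arrestin association signal. Controls: negative DMSO alone, positive Apelin-13 at 10 nM.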
CCR6 antag: antagonists of human CCR6 receptor | AID 493098 | inhibition, % at 20 µM | 340,000 tested, 0.49% active | CHO-K1 CCR6 PathHunter beta-arrestin, luminescence, CCL20-stimulated | P51684;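 active = compounds whose inhibition of the agonist-driven luminescence signal at 20 µM reaches about 50%, limit read from the data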;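 also: cells stimulated with CCL20 at 14 nM final; plate controls were DMSO with CCL20 for no effect and DMSO without agonist for full effect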
EBI2 block: EBI2 (human) antagonism. P32249. EBI2 beta-arrestin recruitment, luminescence, 7a,25-OHC stimulated. inhibition, % at 5 µM. 360,000 tested, 0.81% active; in the data active = inhibition above about 38%;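 also: enzyme fragment complementation signal reports receptor beta-arrestin coupling in cells; 0% = agonist plus DMSO wells and 100% = wells without agonist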
APJ ag conf: confirmation of human APJ apelin receptor agonists | shares compounds with APJ agonist | CHO-K1 APJ PathHunter beta-arrestin, luminescence | activation, % at 20 µM | 310 tested, 10% active | AID 2764;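 active = activation above 40%, taking the highest of four retests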;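 also: plate controls were DMSO wells for no effect and apelin-13 at 10 nM for full effect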
* = called active by the depositor; . = no result given. Most compounds without a hit are left out; they make up all but 1.5% or so of the library.

SMILES	CXCR6 inh	APJ antagonist	APJ agonist	CCR6 antag	EBI2 block	APJ ag conf
Cc1cc(C)cc(S(=O)(=O)c2cn(C)c3cc(N4CCN(C)CC4)c(F)cc3c2=O)c1	5.6	13.8	38.3*	6.1	-5.4	20.8
O=C(Nc1ccc(Cl)c([N+](=O)[O-])c1)ONC1=NCCCCC1	-9.2	-60.3	15.9*	-15.1	-11.4	18.2
COc1cccc(N2CCN(c3ncnc4c3[nH]c3ccccc34)CC2C)c1 (stereo unspecified)	.	-57.4	19.0*	.	.	41.4*
O=C1C2C(C(=O)N1/N=C/c1ccc([N+](=O)[O-])o1)C1C=CC2C12CC2 (stereo unspecified)	-14.1	-70.2	2.8	4.3	-11.2	.
CCOC(=O)N1CCN(C(=O)c2ccc(Cn3c(=S)[nH]c4cc5c(cc4c3=O)OCO5)cc2)CC1	4.5	-16.3	23.4*	-9.9	-29.3	14.9
Cc1ccc(S(=O)(=O)Nc2c(C)n(C)n(-c3ccccc3)c2=O)cc1C(=O)OC(C)C(=O)c1ccccc1 (stereo unspecified)	3.8	.	.	3.4	-5.3	.
O=C1NCCN1c1ncc([N+](=O)[O-])s1	-3.0	-11.9	3.9	-4.2	-6.2	.
CC(C)C[C@H]1COc2cc(N3CCC[C@H]3CO)ccc2S(=O)(=O)N1	-1.7	.	.	.	-6.8	.
C=C1C(=O)[C@]23C[C@H]1CC[C@H]2[C@]1(C)[C@@H](OC(C)=O)CC[C@@](C)(C(=O)OC)[C@H]1C[C@@H]3OC(C)=O	27.2	.	.	.	39.5	.
CC1=C(C(=O)N(C(C)C)C(C)C)CC(CC(=O)NC2CCCC2)C(=O)N1Cc1ccc(C(C)(C)C)cc1 (stereo unspecified)	10.3	.	.	.	6.4	.
CC1=C(C(=O)OCc2ccccc2)C(c2cccc(F)c2)NC(=O)N1 (stereo unspecified)	-21.8	12.4	18.6*	-2.8	-0.2	7.8
CC1=CC(=O)C=C(C)C1=NOS(=O)(=O)c1ccccc1	18.0	.	.	-15.4	-7.3	.
Cc1ccc(S(=O)(=O)N2C[C@H]3n4c(=O)ccc(=O)n4C[C@H](OC(=O)NCC4CCCCC4)[C@@]3(O)C2)cc1	-2.0	.	.	.	3.0	.
COc1cccc(Nc2nc(NCC3CCCO3)c3ccccc3n2)c1 (stereo unspecified)	-8.4	-11.8	14.3*	1.4	-14.0	10.1
Cc1ccc(-c2nn(-c3ccccc3)cc2/C=N/NC(=O)c2ccc(Br)o2)cc1	-1.6	-10.0	12.5*	-8.3	-6.0	25.3
COc1ccc(NC(=O)/C(C#N)=C/c2ccc(Sc3nncn3C)c([N+](=O)[O-])c2)cc1	-0.3	-45.5	18.0*	19.6	-3.0	17.6
COc1cc(/C=C/c2ccc3cccc(O)c3n2)cc(Cl)c1OC	5.4	12.9	-9.0	22.6	8.9	.
Cc1nn(-c2ccccc2)c(Cl)c1C(=O)N1CCN(c2ncnc3c2cnn3-c2ccccc2)CC1	6.7	-39.4	18.0*	-23.4	-67.0	30.1
OC[C@@H]1CN(Cc2ccncc2)C[C@H](n2cnc3c(NC4CC4)ncnc32)O1	-1.8	.	.	.	9.7	.
CCN(CC)CCCNC(=O)c1cc(Cl)c(NC(=O)C2=C(C)OCCS2)cc1OC	0.8	14.1	12.8*	7.5	-7.8	30.2
CC(C)(C)[C@H](NC(=O)c1ccc(N)c(Cl)c1)C(=O)N1CCC[C@H]1C(=O)N[C@H](C#N)CC(=O)O	-4.1	.	.	.	-7.2	.
CCCCNC(=S)N/N=C1\C(=O)c2cccc3cccc1c23	12.1	15.2	-6.2	12.3	5.0	.
CC(NC(=O)OCc1ccccc1)C(=O)NCC(=O)NC(Cc1ccc(OC(C)(C)C)cc1)C(=O)OC(C)(C)C (stereo unspecified)	2.0	-1.3	19.3*	6.7	16.6	6.8
Oc1[nH]c2ccccc2c1N=Nc1ccccc1	12.5	18.4	-4.8	17.5	3.2	.
N#CC(CC(=O)OCc1ccccc1)NC(=O)OCc1ccccc1 (stereo unspecified)	2.0	.	.	.	15.5	.
SMILES	CXCR6 inh	APJ antagonist	APJ agonist	CCR6 antag	EBI2 block	APJ ag conf
Cc1ccc(-c2nn(-c3ccccc3)cc2/C=C/C(=O)OCC(=O)NC2CC2)o1	-5.6	-26.9	12.1*	-9.9	-15.0	4.9
COc1ccccc1C(=O)Nc1nc(-c2ccc(S(=O)(=O)N3CCOCC3)cc2)cs1	-23.0	-31.6	44.6*	-6.7	-37.3	4.4
CC1(C)CC(=O)C=C(c2ccc(COC(=O)c3ccc(-c4ccccc4)cc3)cc2)C1=O	-0.1	.	.	.	26.1	.
CCCc1cc(C(=O)Nc2sc3c(c2C(=O)OCC)CCCC3)no1	-3.3	16.5	67.9*	-2.5	6.7	1.3
COc1ccc2noc3c2c1C(=O)c1ccccc1-3	-2.3	-34.7	21.4*	-4.4	-20.6	28.4
CCCCCCc1cc2cc(C(=O)Nc3ccccc3)c(=O)oc2cc1O	-70.0	-38.5	11.3*	-98.7	-33.1	43.0*
CSCCC(C(=O)NCc1ccccc1)n1c(-c2ccc3c(c2)CCO3)nc2ccccc21 (stereo unspecified)	.	.	.	.	8.8	.
CSc1ccc(/C=C/C(=O)Nc2ccccc2)cc1	-2.9	6.6	-0.4	11.1	28.1	.
COc1cc(/C=N/NC(=O)C2C3CCCCC32C)cc(Br)c1O (stereo unspecified)	-5.2	-6.3	2.4	-15.8	4.5	.
COc1ccc(C)cc1S(=O)(=O)N(C)CC(=O)NCc1ccco1	0.6	-27.9	25.4*	1.4	-13.6	25.2
CCN(CC(=O)Nc1ccc(NC(C)=O)cc1)C(=O)c1oc2c(ccc3ccccc32)c1C	-14.0	-14.7	22.2*	-19.1	-11.1	11.0
O=C(NNC(=S)Nc1ccc(F)cc1)c1cccc([N+](=O)[O-])c1	-1.7	15.7	1.8	-4.6	8.1	.
CN(C)CCCN(C(=O)c1ccc(S(=O)(=O)N2CCc3ccccc3C2)cc1)c1nc2ccc(F)cc2s1	-9.1	2.4	46.8*	6.1	13.9	21.7
NC(=O)CSc1nc2ccc([N+](=O)[O-])cc2[nH]1	6.9	4.9	-0.1	17.9	-5.5	.
CC1=NN(c2nc(N)nc(/C(C#N)=C/c3ccc([N+](=O)[O-])o3)n2)C(C)(C)C1	26.6	.	.	53.0*	29.3	.
Cc1ccc(C)c2[nH]c(=O)c(CCNC(=O)c3cc4ccccc4o3)cc12	-8.1	-16.4	12.5*	-9.0	9.1	18.1
N/C(Cc1ccc(Cl)c(Cl)c1)=N\OC(=O)c1cccs1	-18.9	-46.6	18.5*	-25.1	-22.2	40.4*
CN1CCc2c(sc(/N=C/c3c[nH]c4ccccc34)c2C#N)C1	7.0	3.3	38.1*	17.4	0.2	-6.2
CCCCC1=CC2=CC(=O)C(C)(OC(=O)CC)C(=O)C2=CN1c1ccccc1 (stereo unspecified)	-9.9	-39.2	74.6*	3.8	1.3	14.1
CCC(C)Sc1cc(-c2nc3ccc(C)cn3c2NCc2ccccc2)ccc1OC (stereo unspecified)	36.3	.	.	44.1	-16.0	.
Cc1ccc(CNc2ncnc3ccc(-c4ccc(CO)o4)cc23)o1	-3.2	.	.	.	3.9	.

Compound activity: PubChem, Sanford-Burnham Center for Chemical Genomics
